The list is not random: actives were taken first. Their share in the collection is about 3.5%.
RGS4 pot: RGS4 potentiation or activation | HEK293 M3R/inducible RGS4, carbachol calcium flux Fluo4; hits give low values | B-score at 10 µM | hit rate 0.92% among 310,000;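 active = B-score of the integrated calcium signal more than 4 SD below the library mean, with starting fluorescence not abnormally high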;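 also: negative B-score means reduced calcium response which marks RGS4 activation or potentiation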
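test system = HEK293 cells with stable M3R and inducible RGS4 | schedule = recording 10 s baseline at 1 Hz, 100 s post-agonist | technique = Fluo4-AM (2 µM) calcium-flux fluorescence, kinetic read | measure = Agonist-evoked peak-minus-minimum fluorescence over baseline, integrated ratio, B score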
RGS4 inh: human RGS4 inhibition; P49798; HEK293 M3R/RGS4 inducible, Fluo-4 calcium flux; hits give high values; triggered by carbachol at its EC20; B-score at 10 µM; hit rate 0.45% among 310,000; AID 463165;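 active = B-score, a plate-corrected calcium signal, over three deviations above library mean, with baseline fluorescence within five deviations of library mean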;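 also: RGS4 expression induced by doxycycline in cells with stable M3 receptor; B-score is computed from the integrated fluorescence ratio over baseline after carbachol; higher B-score means a larger calcium signal and so more RGS4 inhibition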
Target sequence (P49798 whole entry, looked up): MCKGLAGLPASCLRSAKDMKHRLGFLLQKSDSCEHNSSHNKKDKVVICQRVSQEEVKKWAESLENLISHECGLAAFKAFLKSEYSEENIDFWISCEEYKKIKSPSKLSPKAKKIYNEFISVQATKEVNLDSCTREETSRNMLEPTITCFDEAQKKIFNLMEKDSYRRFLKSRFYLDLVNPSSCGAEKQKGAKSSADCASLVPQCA
MrgX1 PAM: human MrgX1 positive allosteric modulation, primary screen. Q96LB2. MrgX1-HEK293, Fluo-4 calcium flux, FDSS; hits give high values. B-score at 10 µM. hit rate 0.63% among 310,000. AID 588675;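 active = plate-corrected calcium response at least 3 library SD above typical, normal starting fluorescence, not activating the receptor alone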;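 also: compound read alongside a low EC10 to EC30 dose of BAM8-22 agonist; peak minus trough fluorescence over baseline measured at the second addition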
MrgX1 ag: agonists of human MrgX1 receptor; hit rate 0.44% among 310,000; B-score at 10 µM; AID 588627; MrgX1-HEK293 cells, Fluo-4 calcium fluorescence, agonist mode; hits give high values; Q96LB2;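 active = calcium response B-score plate-corrected fluorescence ratio at least 3 library SD, with starting fluorescence B-score inside 5 SD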
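Test system: HEK293 cells stably expressing human MrgX1 receptor; amount: 15,000 cells per well; doses: compound delivered in addition one of three; times: overnight plating before 1 h dye loading; detection: Fluo-4 NW calcium-flux fluorescence, kinetic read; read-out basis: B-scored fluorescence response ratio; controls: positive and negative controls per plate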
MrgX1 antagonist: blocks BAM8-22 activation of human MrgX1 receptor. MRGX1-HEK293 calcium flux, Fluo-4, BAM8-22 antagonism; hits give low values. B-score at 10 µM. hit rate 1.3% among 310,000;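 active = calcium-response B-score plate-corrected more than 3 library SD below zero, starting fluorescence within 5 deviations, no agonist response on first addition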;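 also: peak minus trough fluorescence over baseline after final BAM8-22 challenge near maximal dose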
MrgX1 ag confirm: human MrgX1 agonism, re-confirmation screen | shares compounds with MrgX1 ag | MrgX1-HEK293, Fluo-4 calcium fluorescence, FDSS | activation, % at 10 µM | hit rate 78% among 600 | AID 602412;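 active = calcium signal rise, corrected for plate position, at least 3 library SD high, with starting brightness within 5 such deviations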
HEK293 Ca flux: counter-screen for MrgX1 antagonists: effect in parental HEK293 cells. shares compounds with MrgX1 antagonist. Fluo-4 calcium fluorescence, FDSS. fluorescence ratio F(max-min)/F0 at 10 µM. hit rate 2% among 4,000;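 active = duplicate-averaged calcium fluorescence ratio at least three times the standard deviation of buffer wells, a nonspecific response in parental cells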
HEK293 Ca counter: activity in parental HEK293 cells without MrgX1 | fluorescence ratio F(max-min)/F0 at 10 µM | hit rate 0.4% among 4,000 | shares compounds with MrgX1 antagonist | parental HEK293 calcium flux, Fluo-4 fluorescence ratio; hits give high values;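 active = calcium fluorescence ratio, averaged over duplicates, at least 3 SD of the buffer-well ratio, meaning a nonspecific response in receptor-free cells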;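 also: untransfected parental HEK293 lacking MrgX1 used as counterscreen for MrgX1 allosteric activators; fluorescence change taken during the second addition on a kinetic imager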
HEK293 Ca cntr2: counter-screen for MrgX1 activators: effect in parental HEK293 cells; shares compounds with MrgX1 antagonist; hit rate 8.7% among 4,000; Fluo-4 calcium fluorescence (FDSS); hits give high values; fluorescence ratio F(max-min)/F0 at 10 µM;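 active = calcium fluorescence ratio at least three times the spread of buffer wells, meaning a non-specific response in parental cells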
An asterisk follows results filed as active; i = inactive; / = no result given.

SMILES	RGS4 pot	RGS4 inh	MrgX1 PAM	MrgX1 ag	MrgX1 antagonist	MrgX1 ag confirm	HEK293 Ca flux	HEK293 Ca counter	HEK293 Ca cntr2
Cc1ccc(Sc2cc(C)nc(-c3ccccn3)n2)cc1	i	i	i	31*	i	210%*	i	i	i
O=C(Nc1ccc(S(=O)(=O)NC2=NCCCCC2)cc1)c1ccc(=O)[nH]c1	i	i	i	i	i	/	/	/	/
CC(=O)N(C)c1ccc(NC(=O)Nc2ccc(C)cc2)cc1	i	i	i	i	i	/	/	/	/
Cc1ccc(S(=O)(=O)/N=C2/NC(=O)/C(=C\c3ccco3)S2)cc1	/	/	i	i	i	/	/	/	/
CC(=O)COc1cccc2ccc(/C=C/c3ccc(Br)s3)nc12	i	i	i	38*	i	163%*	i	i	49*
O=S(=O)(c1ccccc1)[C@@]1(c2ccccc2)C[C@@H]2ON=C(c3cccc(-c4ccccc4)c3)[C@@H]2C1	i	i	i	i	i	/	/	/	/
CCC1c2ccc(C)n2CCN1C(=O)Nc1ccccc1C(=O)OC (stereo not drawn)	i	i	i	29*	i	i	i	i	i
COc1ccc(/C(O)=C/c2nc3ccc(C(=O)NCCc4cccc(C)c4)cc3[nH]c2=O)cc1OC	i	i	i	28*	i	i	i	i	i
Cc1ccc(C(=O)NNC(=S)NC(=O)COc2ccccc2)cc1	i	i	i	109*	i	618%*	i	i	116*
Cc1cccc2sc(N(CCN(C)C)C(=O)C3CCN(S(=O)(=O)c4cccs4)CC3)nc12	i	i	i	i	i	/	/	/	/
CCCOc1ccc(-c2csc3ncn(Cc4ccc(C(=O)O)cc4)c(=O)c23)cc1	i	i	i	32*	i	204%*	i	i	i
CCOc1ccccc1NC(=O)COC(=O)C1CC(=O)N(c2c(C)cccc2C)C1 (stereo not drawn)	i	i	i	28*	i	i	i	i	i
COc1ccccc1NC(=O)Nc1nn(C)c2cccc(OC)c12	i	i	i	i	i	/	/	/	/
O=C(Nc1nnc(-c2ccccc2)o1)c1cc(Cl)sc1Cl	i	i	i	43*	i	442%*	i	i	88*
O=C(CCl)Nc1cccc(S(=O)(=O)N2CCCCCC2)c1	i	i	i	42*	i	165%*	i	i	i
O=C(Nc1ccccc1)c1ccc(-c2ccc(Br)cc2)o1	i	i	i	i	i	/	/	/	/
Cn1nc(-c2ccccc2)cc1NC(=O)CCCC(=O)O	i	i	i	i	i	/	/	/	/
O=C(Cn1ccc2cc(S(=O)(=O)N3CCCC3)ccc21)NCCc1ccccc1	i	i	i	i	i	/	/	/	/
CCn1c(CNc2ccc(F)cc2)nnc1SCC(=O)Nc1ccc(OC)cc1OC	i	i	i	i	i	/	/	/	/
O=C(CCN1CCC(c2ccccc2)C1)c1ccc2c(c1)OCCO2 (stereo not drawn)	i	i	i	36*	i	i	i	i	i
CC(C)Oc1ccc(C(=O)CCN2CCOCC2)cc1	i	i	i	65*	i	i	i	i	i
Cc1ccc(-c2cc3ccccc3nc2N)cc1	i	i	i	43*	i	220%*	i	i	i
COc1cc([N+](=O)[O-])ccc1NC(=S)Nc1cc(C(=O)OC(C)C)cc(C(=O)OC(C)C)c1	i	i	i	i	i	/	/	/	/
CCOC(=O)CC(=O)CSc1nc2ccc(C)cc2cc1C#N	/	/	i	54*	i	367%*	i	i	75*

Assay outcomes as filed in PubChem BioAssay.
